Results collected from several papers.
Protocols differ between the studies behind these lines.
Target: Carbonic anhydrase 1 (CA1, Homo sapiens, UniProt P00915)
Read-out: enzyme activity
Mode: inhibitor

Structure (SMILES)	test	Ki [µM]
Cc1c(Cl)c(=O)oc2cc(OCCCCSC#N)ccc12	stopped-flow	> 100
O=C(OCc1cn(-c2ccccc2)nn1)c1ccc(=O)oc1	stopped-flow	> 100
Cc1cncc(CN2CCC(=C3c4ccc(Cl)cc4CCc4cccnc43)CC2)c1	absorbance	9.95
NS(=O)(=O)c1nnc(NC(=O)CCC2CCCCO2)s1 (centres unmarked)	stopped-flow	0.75
CCOC(=O)c1ccc(=O)oc1	stopped-flow	> 100
OC(Cn1cncn1)(Cn1cncn1)c1ccc(F)cc1F	–	7.56
CC1(C(=O)Nc2nnc(S(N)(=O)=O)s2)CCC1	stopped-flow	0.334
COc1ccc(OC(=O)c2ccc(=O)oc2)cc1	stopped-flow	> 100
OCCOCCN1CCN(C(c2ccccc2)c2ccc(Cl)cc2)CC1 (centres unmarked)	–	10.3
CC1CCCC(C(=O)Nc2nnc(S(N)(=O)=O)s2)C1 (centres unmarked)	stopped-flow	0.0827
COc1cc(C)c(/C=C/C(C)=C/C=C/C(C)=C/C(=O)O)c(C)c1C	–	7.68
CC1CCCCC1OC(=O)c1ccc(=O)oc1 (centres unmarked)	stopped-flow	> 100
NS(=O)(=O)c1cnc(NC(=O)CCc2ccccc2)s1	stopped-flow	2.43
CC(C)[C@H](N)C(=O)OCCOCn1cnc2c(=O)[nH]c(N)nc21	–	8.7
N#CSCCCCOc1ccc2c(-c3ccccc3)cc(=O)oc2c1	stopped-flow	> 100
CC(C(=O)Nc1nnc(S(N)(=O)=O)s1)C1CCCCC1 (centres unmarked)	stopped-flow	0.0475
O=C(OCc1cn(-c2ccc([N+](=O)[O-])cc2)nn1)c1ccc(=O)oc1	stopped-flow	> 100
Nc1nc2c(ncn2COCCO)c(=O)[nH]1	–	7.31
NCCCC(=O)Nc1nnc(S(N)(=O)=O)s1	stopped-flow	0.155
O=C(OCc1cn(-c2ccc(Cl)cc2)nn1)c1ccc(=O)oc1	stopped-flow	> 100
